The values below come from publication PMC5901702 (Journal of biomolecular screening, 2012).

The assay deals with T1, rat IDE (Rattus norvegicus, UniProt P35559).
T1 sequence (P35559 1-1019): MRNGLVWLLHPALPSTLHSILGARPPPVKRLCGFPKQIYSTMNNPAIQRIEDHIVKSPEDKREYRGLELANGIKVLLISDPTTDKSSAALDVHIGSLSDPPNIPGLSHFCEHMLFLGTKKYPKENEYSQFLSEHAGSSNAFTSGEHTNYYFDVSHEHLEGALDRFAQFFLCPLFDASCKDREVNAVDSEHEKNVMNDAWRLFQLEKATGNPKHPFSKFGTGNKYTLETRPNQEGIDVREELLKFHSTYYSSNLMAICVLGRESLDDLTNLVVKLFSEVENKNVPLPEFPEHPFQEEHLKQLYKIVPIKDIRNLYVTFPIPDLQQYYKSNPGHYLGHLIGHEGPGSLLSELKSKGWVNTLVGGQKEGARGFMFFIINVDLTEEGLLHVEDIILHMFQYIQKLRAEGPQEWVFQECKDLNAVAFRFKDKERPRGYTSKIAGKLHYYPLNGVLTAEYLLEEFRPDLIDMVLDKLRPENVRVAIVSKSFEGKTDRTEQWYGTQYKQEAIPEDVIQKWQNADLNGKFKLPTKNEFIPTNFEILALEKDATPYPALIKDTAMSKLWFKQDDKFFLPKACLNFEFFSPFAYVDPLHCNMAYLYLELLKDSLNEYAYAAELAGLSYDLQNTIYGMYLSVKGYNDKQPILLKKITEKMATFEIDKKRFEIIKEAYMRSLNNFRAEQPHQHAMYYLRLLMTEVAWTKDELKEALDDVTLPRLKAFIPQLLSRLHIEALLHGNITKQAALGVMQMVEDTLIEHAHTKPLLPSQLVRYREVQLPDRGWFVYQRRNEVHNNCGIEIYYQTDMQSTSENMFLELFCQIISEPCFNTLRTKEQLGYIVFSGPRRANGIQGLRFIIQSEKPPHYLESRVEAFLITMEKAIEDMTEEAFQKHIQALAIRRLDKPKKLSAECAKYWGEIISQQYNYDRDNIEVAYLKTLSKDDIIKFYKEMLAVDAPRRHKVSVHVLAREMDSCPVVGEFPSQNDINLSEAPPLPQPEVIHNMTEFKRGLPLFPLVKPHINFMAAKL
In words: Thermal melt. Format: binding. The settings on record: 100 µM compound; rat IDE 0.5 µM; 28 to 70 °C. In short, it runs like this: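 Thermal shift: recombinant rat IDE (0.5 µM) with 5× SYPRO Orange in 0.1 M KPi pH 7.6, plus DMSO or compound (100 µM). Samples were held 60 min in the dark at room temperature under mineral oil, then heated 28–70 °C in 1–3 °C steps. Fluorescence was read at 465/590 nm. Tm came from a four-parameter variable-slope sigmoidal fit.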

Molecules are shown by their SMILES.

Regarding `O=S(=O)(O)c1cc(O)c2c(O)c(N=Nc3cccc4ccccc34)c(S(=O)(=O)O)cc2c1` [Compound 3], the “shift in thermal melting profile (Tm) of IDE” value was “substantial shift in the melting profile”.
